According to ChEMBL document CHEMBL1131242, “6beta-Acetoxynortropane: a potent muscarinic agonist with apparent selectivity toward M2-receptors” (J Med Chem, 1998):
Residue numbers refer to the chain shown, from its start.

Key:
[1] = target: Muscarinic acetylcholine receptor M4 (Homo sapiens) (UniProt P08173); assay: Inhibition of binding of [3H]quinuclidinyl benzilate to Muscarinic acetylcholine receptor M4 in membranes of transfected CHO cells
[2] = target: Muscarinic acetylcholine receptor M4 (Homo sapiens) (UniProt P08173); assay: Inhibitory activity against [3H]-cyclic AMP accumulation in CHO transfected cells mediated by Muscarinic acetylcholine receptor M4
[3] = target: T1, Muscarinic acetylcholine receptor M4 (Homo sapiens) (UniProt P08173); assay: Inhibition of binding of [3H]quinuclidinyl benzilate to muscarinic receptors in membranes of CHO cells transfected with Muscarinic acetylcholine receptor M4
T1 sequence (whole entry): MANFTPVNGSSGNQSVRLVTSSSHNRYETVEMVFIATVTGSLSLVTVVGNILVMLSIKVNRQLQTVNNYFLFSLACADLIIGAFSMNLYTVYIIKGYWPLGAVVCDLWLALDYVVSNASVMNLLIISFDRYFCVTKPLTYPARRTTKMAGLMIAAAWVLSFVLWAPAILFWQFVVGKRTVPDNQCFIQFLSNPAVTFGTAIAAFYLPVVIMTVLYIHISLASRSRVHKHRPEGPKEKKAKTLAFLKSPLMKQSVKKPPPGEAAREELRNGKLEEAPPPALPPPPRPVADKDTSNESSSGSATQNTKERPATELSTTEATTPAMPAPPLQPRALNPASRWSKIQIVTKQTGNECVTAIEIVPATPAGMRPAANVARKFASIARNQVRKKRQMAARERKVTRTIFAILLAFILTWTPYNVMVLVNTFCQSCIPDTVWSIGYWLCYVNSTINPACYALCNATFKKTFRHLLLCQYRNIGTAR

[4] = target: T2, Muscarinic acetylcholine receptor M3 (Homo sapiens, UniProt P20309); assay: Inhibition of binding of [3H]quinuclidinyl benzilate to human Muscarinic acetylcholine receptor M3 in membranes of transfected CHO cells at 100 uM concentration; details: Membrane
Target sequence in this assay (P20309 whole entry, looked up): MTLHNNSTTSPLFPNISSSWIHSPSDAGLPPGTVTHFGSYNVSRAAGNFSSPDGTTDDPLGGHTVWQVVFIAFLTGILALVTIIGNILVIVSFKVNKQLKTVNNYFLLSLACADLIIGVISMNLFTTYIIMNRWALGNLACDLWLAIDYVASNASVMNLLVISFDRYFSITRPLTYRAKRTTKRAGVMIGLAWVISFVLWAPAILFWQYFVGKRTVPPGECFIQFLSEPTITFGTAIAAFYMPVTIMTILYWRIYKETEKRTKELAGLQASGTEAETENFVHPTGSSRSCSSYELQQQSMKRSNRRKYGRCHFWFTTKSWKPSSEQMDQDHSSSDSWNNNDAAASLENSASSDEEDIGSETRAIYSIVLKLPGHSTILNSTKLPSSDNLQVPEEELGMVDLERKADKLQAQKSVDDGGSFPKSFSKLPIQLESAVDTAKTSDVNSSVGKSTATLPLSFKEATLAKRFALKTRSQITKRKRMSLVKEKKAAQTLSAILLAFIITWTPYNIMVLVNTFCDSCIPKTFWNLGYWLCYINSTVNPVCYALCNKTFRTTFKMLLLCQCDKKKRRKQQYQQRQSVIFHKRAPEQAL

[5] = target: T2, Muscarinic acetylcholine receptor M3; assay: Percentage inhibition of binding of [3H]quinuclidinyl benzilate to muscarinic receptors in membranes of CHO cells transfected with Muscarinic acetylcholine receptor M3
Target sequence in this assay (P20309 whole entry, looked up): as above

[6] = target: T2, Muscarinic acetylcholine receptor M3; assay: Inhibitory activity against stimulation of [3H]inositol monophosphate accumulation in [3H]inositol-labelled CHO transfected cells mediated by Muscarinic acetylcholine receptor M3
Target sequence in this assay (P20309 whole entry, looked up): as above

[7] = target: T3, Neuronal acetylcholine receptor; alpha4/beta2 (Rattus norvegicus, UniProt P09483+P12390); assay: Inhibition of binding of [3H]nicotine to Nicotinic acetylcholine receptor alpha4-beta2 in rat cerebral cortical membranes at 100 uM concentration; format: cell membranes, Membrane
T3 sequence (P09483 whole entry): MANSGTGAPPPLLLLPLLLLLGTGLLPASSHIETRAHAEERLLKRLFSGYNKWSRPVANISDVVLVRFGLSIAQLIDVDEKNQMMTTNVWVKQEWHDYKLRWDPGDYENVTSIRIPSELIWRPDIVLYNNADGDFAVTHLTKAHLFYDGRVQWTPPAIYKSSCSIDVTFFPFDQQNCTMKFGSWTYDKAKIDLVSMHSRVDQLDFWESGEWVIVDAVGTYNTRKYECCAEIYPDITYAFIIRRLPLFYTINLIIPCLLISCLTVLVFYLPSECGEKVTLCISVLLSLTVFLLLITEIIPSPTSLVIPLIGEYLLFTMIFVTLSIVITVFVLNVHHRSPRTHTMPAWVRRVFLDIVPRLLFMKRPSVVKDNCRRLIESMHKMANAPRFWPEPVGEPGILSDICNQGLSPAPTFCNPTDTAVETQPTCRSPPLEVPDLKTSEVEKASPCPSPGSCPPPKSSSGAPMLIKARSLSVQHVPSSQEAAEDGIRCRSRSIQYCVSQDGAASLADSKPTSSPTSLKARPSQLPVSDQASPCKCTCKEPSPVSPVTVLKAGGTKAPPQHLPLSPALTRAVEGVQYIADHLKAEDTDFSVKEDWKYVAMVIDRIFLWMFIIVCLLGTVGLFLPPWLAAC
T3 sequence (P12390 whole entry): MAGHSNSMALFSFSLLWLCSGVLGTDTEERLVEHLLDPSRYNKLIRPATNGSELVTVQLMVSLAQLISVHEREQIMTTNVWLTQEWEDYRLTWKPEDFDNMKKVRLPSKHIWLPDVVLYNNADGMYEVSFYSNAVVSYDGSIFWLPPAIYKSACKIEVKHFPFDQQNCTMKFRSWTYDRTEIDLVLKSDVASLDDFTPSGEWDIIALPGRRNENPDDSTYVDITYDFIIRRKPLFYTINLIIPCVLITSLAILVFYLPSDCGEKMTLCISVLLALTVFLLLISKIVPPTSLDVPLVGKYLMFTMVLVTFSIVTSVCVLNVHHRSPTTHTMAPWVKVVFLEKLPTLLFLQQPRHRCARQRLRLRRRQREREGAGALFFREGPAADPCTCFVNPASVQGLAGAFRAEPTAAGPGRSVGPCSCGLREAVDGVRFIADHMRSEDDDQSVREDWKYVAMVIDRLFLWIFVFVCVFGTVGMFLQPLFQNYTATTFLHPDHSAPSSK
In short: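 [3H]nicotine (0.2 nM) binding to rat cortical membranes, with 200 µM diisopropyl fluorophosphate, 120 min at 0–4 °C, triplicate. Nonspecific binding with 1 µM nicotine. Percent inhibition at 100 µM test agent; mean ± SEM, n = 4.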

[8] = target: T3, Neuronal acetylcholine receptor; alpha4/beta2; assay: The compound was evaluated for percentage inhibition of binding of [3H]- nicotine to Nicotinic acetylcholine receptor alpha4-beta2 in Rat Cerebral Cortical Membranes; format: protein-complex assay
In short: (§1)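 Rat cerebral cortex membranes with 0.2 nM [3H]nicotine in HEPES binding buffer pH 7.4 containing 200 µM diisopropyl fluorophosphate. Incubation was 120 min at 0–4 °C, in triplicate. Nonspecific binding used 1 µM nicotine. Samples were filtered through polyethylenimine-soaked GF/B filters and counted.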

[9] = target: T4, Muscarinic acetylcholine receptor M1 (Homo sapiens) (UniProt P11229); assay: (§2) Percentage inhibition of binding of [3H]quinuclidinyl benzilate to muscarinic receptors in membranes of CHO cells transfected with Muscarinic acetylcholine receptor M1; format: cell membranes; details: concentration not given here
T4 sequence (whole entry): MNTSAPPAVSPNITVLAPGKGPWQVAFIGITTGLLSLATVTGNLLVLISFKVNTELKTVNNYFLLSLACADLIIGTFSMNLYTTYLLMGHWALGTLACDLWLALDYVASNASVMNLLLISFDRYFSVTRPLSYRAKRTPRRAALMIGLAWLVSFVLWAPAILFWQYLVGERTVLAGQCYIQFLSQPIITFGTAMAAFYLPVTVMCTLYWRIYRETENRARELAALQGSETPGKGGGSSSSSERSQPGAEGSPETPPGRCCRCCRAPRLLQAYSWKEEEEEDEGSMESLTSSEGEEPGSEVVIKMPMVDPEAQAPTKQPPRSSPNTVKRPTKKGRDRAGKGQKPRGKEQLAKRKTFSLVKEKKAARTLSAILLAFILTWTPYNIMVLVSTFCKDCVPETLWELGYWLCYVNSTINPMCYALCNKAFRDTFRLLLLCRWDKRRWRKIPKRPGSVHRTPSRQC
In short: (§3)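 Membranes from CHO cells expressing human M1–M4 receptors in 25 mM sodium phosphate pH 7.4 with 5 mM MgCl2, 30 min at 37 °C, triplicate. [3H]quinuclidinyl benzilate was 0.2 nM for M1 and M3 and 0.1 nM for M2 and M4. Nonspecific binding used 10 µM atropine for M1 and 1 µM for the others.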

[10] = target: T5, Muscarinic acetylcholine receptor M1 (Rattus norvegicus, UniProt P08482); assay: Inhibition of binding of [3H]oxotremorine M to Muscarinic acetylcholine receptor M1 in rat cerebral cortical membranes; format: cell membranes, Membrane
T5 sequence (P08482 whole entry): T4 sequence (whole entry) with A5V, T254S, P309S, R320K, A337G, I413V
In short: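 Agonist radioligand assay: rat cortical membranes with 2 nM [3H]oxotremorine M in 25 mM sodium phosphate pH 7.4 with 5 mM MgCl2, 2 h at 25 °C, in triplicate. Nonspecific binding used 5 µM atropine. Filtration followed by scintillation counting.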

[11] = target: T5, Muscarinic acetylcholine receptor M1; assay: Inhibition of binding of [3H]quinuclidinyl benzilate to Muscarinic acetylcholine receptor M1 in rat cerebral cortical membranes; format: cell membranes, Membrane
In short: (§4)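 Rat cerebral cortex membranes were homogenised in 50 mM Tris-HCl pH 7.4 and diluted in HEPES binding buffer. They were incubated with 0.2 nM [3H]quinuclidinyl benzilate in 20 mM HEPES pH 7.4 with 10 mM MgCl2 and 100 mM NaCl for 30 min at 37 °C, in triplicate. Nonspecific binding used 1 µM atropine. Filtration was followed by scintillation counting.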

[12] = target: T5, Muscarinic acetylcholine receptor M1; assay: The compound was evaluated for inhibition of binding of [3H]quinuclidinyl benzilate to Muscarinic acetylcholine receptor M1 in Rat Cerebral Cortical Membranes
In short: as §4

[13] = target: T5, Muscarinic acetylcholine receptor M1; assay: Affinity versus [3H]quinuclidinyl benzilate (antagonist) binding to Muscarinic acetylcholine receptor M1 in Rat Cerebral Cortical Membranes,
In short: as §4

[14] = target: T5, Muscarinic acetylcholine receptor M1; assay: Affinity versus [3H]oxotremorine M (agonist) binding to Muscarinic acetylcholine receptor M1 in Rat Cerebral Cortical Membranes, (Kd=[…])
[15] = target: T2, Muscarinic acetylcholine receptor M3; assay: Inhibition of binding of [3H]quinuclidinyl benzilate to muscarinic receptors in membranes of CHO cells transfected with Muscarinic acetylcholine receptor M3; format: cell membranes
Target sequence in this assay (P20309 whole entry): as the sequence (P20309 whole entry, looked up) above

[16] = target: T6, Muscarinic acetylcholine receptor M2 (Homo sapiens, UniProt P08172); assay: (§5) Inhibition of binding of [3H]quinuclidinyl benzilate to muscarinic receptors in membranes of CHO cells transfected with Muscarinic acetylcholine receptor M2; format: cell membranes
T6 sequence (P08172 whole entry): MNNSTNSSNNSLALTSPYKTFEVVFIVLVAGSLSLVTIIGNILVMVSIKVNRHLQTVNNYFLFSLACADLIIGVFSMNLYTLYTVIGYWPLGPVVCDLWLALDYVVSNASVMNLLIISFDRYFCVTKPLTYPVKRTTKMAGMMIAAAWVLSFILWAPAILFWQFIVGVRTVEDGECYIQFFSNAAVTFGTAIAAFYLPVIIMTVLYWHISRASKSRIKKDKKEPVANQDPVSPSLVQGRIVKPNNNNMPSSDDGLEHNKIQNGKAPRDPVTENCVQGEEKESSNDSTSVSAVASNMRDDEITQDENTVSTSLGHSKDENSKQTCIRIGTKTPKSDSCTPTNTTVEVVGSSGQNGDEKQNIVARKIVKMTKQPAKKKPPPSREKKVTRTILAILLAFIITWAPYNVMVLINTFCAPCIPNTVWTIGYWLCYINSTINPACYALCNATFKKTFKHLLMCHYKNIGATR

[17] = target: T7, Muscarinic acetylcholine receptor M4 (Homo sapiens, UniProt P08173); assay: (§6) Inhibition of binding of [3H]quinuclidinyl benzilate to muscarinic receptors in membranes of CHO cells transfected with Muscarinic acetylcholine receptor M4; format: cell membranes
T7 sequence (P08173 whole entry): T1 sequence (whole entry)

[18] = target: T3, Neuronal acetylcholine receptor; alpha4/beta2; assay: Inhibition of binding of [3H]nicotine to Nicotinic acetylcholine receptor alpha4-beta2 in rat cerebral cortical membranes; format: cell membranes, Membrane
In short: as §1

[19] = target: T8, Muscarinic acetylcholine receptor M1 (Rattus norvegicus) (UniProt P08482); details: Membrane; 30 uM
T8 sequence (whole entry): T4 sequence (whole entry) with A5V, T254S, P309S, R320K, A337G, I413V

[20] = target: Muscarinic acetylcholine receptor M2 (Homo sapiens) (UniProt P08172); assay: Inhibition of binding of [3H]quinuclidinyl benzilate to Muscarinic acetylcholine receptor M2 in membranes of transfected CHO cells
[21] = target: T8, Muscarinic acetylcholine receptor M1 (Rattus norvegicus); assay: as §2; format: cell membranes; details: concentration not given here
In short: as §3

[22] = target: T9, Muscarinic acetylcholine receptor M4 (Rattus norvegicus) (UniProt P08485); assay: Inhibition of binding of [3H]quinuclidinyl benzilate to Muscarinic acetylcholine receptor M4 […] at 300 uM concentration; format: cell membranes; details: Membrane
T9 sequence (whole entry): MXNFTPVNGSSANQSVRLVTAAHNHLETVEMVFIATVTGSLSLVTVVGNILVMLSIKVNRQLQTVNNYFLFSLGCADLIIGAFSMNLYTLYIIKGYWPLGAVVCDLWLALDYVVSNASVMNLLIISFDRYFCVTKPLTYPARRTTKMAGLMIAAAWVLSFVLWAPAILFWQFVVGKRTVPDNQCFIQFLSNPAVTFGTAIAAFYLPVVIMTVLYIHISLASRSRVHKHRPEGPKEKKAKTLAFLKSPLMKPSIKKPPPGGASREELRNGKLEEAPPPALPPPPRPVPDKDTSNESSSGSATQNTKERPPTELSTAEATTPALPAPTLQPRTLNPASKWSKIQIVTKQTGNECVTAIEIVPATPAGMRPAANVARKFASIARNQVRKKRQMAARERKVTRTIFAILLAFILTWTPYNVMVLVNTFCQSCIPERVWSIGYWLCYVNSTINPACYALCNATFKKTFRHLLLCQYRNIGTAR

[23] = target: Muscarinic acetylcholine receptor M3 (Rattus norvegicus) (UniProt P08483); assay: Percentage inhibition of binding of [3H]quinuclidinyl benzilate to muscarinic receptors in membranes of CHO cells transfected with Muscarinic acetylcholine receptor M3; format: cell membranes; details: concentration not given here
Chain of Muscarinic acetylcholine receptor M3 (Rattus norvegicus) (P08483 whole entry, looked up): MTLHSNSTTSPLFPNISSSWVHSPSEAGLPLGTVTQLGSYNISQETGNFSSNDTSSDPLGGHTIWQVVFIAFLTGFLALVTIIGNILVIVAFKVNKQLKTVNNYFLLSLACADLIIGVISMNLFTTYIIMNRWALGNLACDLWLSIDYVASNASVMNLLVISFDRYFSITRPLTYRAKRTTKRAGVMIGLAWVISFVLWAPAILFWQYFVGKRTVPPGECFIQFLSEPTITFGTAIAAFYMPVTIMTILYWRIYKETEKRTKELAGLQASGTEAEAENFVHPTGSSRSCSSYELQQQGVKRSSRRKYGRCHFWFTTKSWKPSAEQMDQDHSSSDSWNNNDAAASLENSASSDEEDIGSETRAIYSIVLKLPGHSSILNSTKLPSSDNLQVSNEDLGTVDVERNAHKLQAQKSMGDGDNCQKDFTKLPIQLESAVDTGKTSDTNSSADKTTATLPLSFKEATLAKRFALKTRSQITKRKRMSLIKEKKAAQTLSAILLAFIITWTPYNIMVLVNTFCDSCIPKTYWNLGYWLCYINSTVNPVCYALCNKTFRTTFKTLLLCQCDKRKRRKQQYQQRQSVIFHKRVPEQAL

[24] = target: T9, Muscarinic acetylcholine receptor M4 (Rattus norvegicus); assay: as §6; format: cell membranes; details: concentration not given here
In short: as §3

[25] = target: T10, Muscarinic acetylcholine receptor M2 (Rattus norvegicus, UniProt P10980); assay: as §5; format: cell membranes
T10 sequence (P10980 whole entry): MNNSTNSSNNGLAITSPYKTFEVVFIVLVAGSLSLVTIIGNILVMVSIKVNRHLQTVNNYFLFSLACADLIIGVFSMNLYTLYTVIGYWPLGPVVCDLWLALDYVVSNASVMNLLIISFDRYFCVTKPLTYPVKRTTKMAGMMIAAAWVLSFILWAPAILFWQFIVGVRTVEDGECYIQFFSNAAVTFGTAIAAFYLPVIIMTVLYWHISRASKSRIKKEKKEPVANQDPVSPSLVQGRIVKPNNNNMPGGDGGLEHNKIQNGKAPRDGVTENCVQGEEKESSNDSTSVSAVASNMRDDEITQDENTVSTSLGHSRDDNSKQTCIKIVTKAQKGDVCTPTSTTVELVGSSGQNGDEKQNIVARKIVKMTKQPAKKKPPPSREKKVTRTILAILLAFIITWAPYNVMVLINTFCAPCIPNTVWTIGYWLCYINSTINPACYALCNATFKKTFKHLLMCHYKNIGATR
In short: as §3

[26] = target: Muscarinic acetylcholine receptor M1 (Homo sapiens) (UniProt P11229); assay: Inhibition of binding of [3H]quinuclidinyl benzilate to human Muscarinic acetylcholine receptor M1 in membranes of transfected CHO cells at 300 uM concentration; details: Membrane

C[C@@H]1O[C@H](C[N+](C)(C)C)C[C@H]1O [MUSCARINE]
Ki [1]: 1.4 µM | IC50 [2]: 0.47 µM | Ki [3]: 1.4 µM | inhibition [4]: 28% | inhibition [5]: 28% | EC50 [6]: 0.13 µM

COC(=O)C1=CCCN(C)C1 [ARECOLINE]
Ki [7]: 0.27 µM | Ki [8]: 0.27 µM

CC(=O)OC1CC2CCCC1N2C (centres undefined)
inhibition [9]: 48% | Ki [10]: 2.6 µM | Ki [11]: 280 µM | Ki [12]: 280 µM | Ki [13]: 280 µM | Ki [14]: 2.6 µM | Ki [15]: 15 µM | Ki [16]: 2.7 µM | Ki [17]: 8.3 µM | Ki [18]: 1.5 µM | Ki [8]: 1.5 µM | inhibition [19]: 48% | Ki [20]: 2.7 µM | Ki [1]: 8.3 µM

COC(=O)[C@H]1CC2NC1CC[C@@H]2O (some centres undefined)
inhibition [21]: 2% | Ki [10]: 18 µM | Ki [14]: 18 µM | inhibition [22]: 33% | inhibition [23]: 0% | Ki [18]: 4 µM | Ki [8]: 4 µM | inhibition [24]: 33% | Ki [25]: 12 µM | Ki [20]: 12 µM | inhibition [26]: 2% | inhibition [4]: 0%
